This is a sample that favours compounds with a hit; in the whole collection about 1.8% have one here.
RanGTP-Impb inh = disruptors of Ran-importin-beta complex formation – biochemical, FRET, CFP-Ran, YFP-importin-beta, homogeneous, primary screen. cell-free CFP-Ran/YFP-importin-beta FRET ratio. inhibition, % (no concentration beside the values). actives 1.1% (n = 300,000);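 active means more than half of the replicate wells show a fall in the fluorescence ratio signal beyond about 16%, limit read from the data, passing the limit was not always enough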
Runt-SMMHC FRET = blocks binding of human RUNX1 Runt domain to CBFb-SMMHC. Q01196+Q13951. Cerulean-Runt/Venus-CBFb-SMMHC FRET ratio 530/480, 1 h. inhibition, % at 20 µM. actives 0.74% (n = 220,000);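 active means mean inhibition across duplicate retests at 20 µM reaching about 50%, limit read from the data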;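 further: inhibitors lower the FRET ratio by blocking Runt binding to CBFb-SMMHC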
Runt-CBFb FRET = Runt domain-CBFb interaction inhibition; Q01196+Q13951; Cerulean-Runt/Venus-CBFb FRET ratio 530/480, 1 h; inhibition, % at 20 µM; actives 0.46% (n = 220,000); AID 1496;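 active means inhibition over about 50% at 20 µM in the single-dose screen, limit read from the data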
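test system = Cerulean-Runt domain fusion protein, energy donor | probe or stimulus = Venus-CBFb binding partner, 100 nM | incubation = two 1 h room-temperature incubations shielded from light | detection = fluorescence energy transfer, 422 nm excitation, 530/480 nm emission | measure = loss of energy transfer signal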
Hck Nef HTS = inhibitors of human Hck kinase activated by Nef; AID 463187; Recombinant Hck-YEEI plus Nef, Z-Lyte FRET kinase assay; inhibition, % at 20 µM; actives 0.68% (n = 220,000); P08631;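 active means Hck-Nef kinase inhibition above about 50%, limit read from the data; inactive means inhibition below that limit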
Hck-Nef confirm = confirmation of Hck-Nef kinase inhibitors. calls only at 10 µM. actives 28% (n = 1,300). shares compounds with Hck Nef HTS. Recombinant Hck-YEEI:Nef, Z-Lyte FRET kinase assay;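 active means average inhibition of at least 50%, with Z-scores no higher than 3 in both the phospho-tyrosine peptide and fluorescence counterscreens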
Hits are given with their value; – = inactive; · = not tested or not shown.

SMILES | RanGTP-Impb inh | Runt-SMMHC FRET | Runt-CBFb FRET | Hck Nef HTS | Hck-Nef confirm
COc1ccccc1NC1(C#N)CCCCC1 | – | – | – | – | ·
Cc1cccc(N2C(=O)NC(=O)/C(=C/c3ccc(-c4ccc(C(=O)O)c(Cl)c4)o3)C2=O)c1 | – | – | – | 59 | –
O=C(O)CCn1cc(C=C2C(=O)NC(=S)NC2=O)c(-c2ccccc2)n1 | – | – | – | 90 | –
COc1cc2[nH]c(C(=O)N3CCC4(CC3)OCCO4)cc2c(OC)c1OC | – | · | · | · | ·
Nc1c(C(=O)NCc2ccco2)c2nc3ccccc3nc2n1Cc1ccc(F)cc1 | 43 | 74 | – | 57 | –

Source: PubChem BioAssay
